Screening results deposited in PubChem BioAssay by several laboratories.
Beta cell apopt = blocks beta cell apoptosis. 0.8% of 300,000 active. INS-1E cytokine-induced death, ATP luminescence, 48 h; percent of positive-control rescue, neutral wells zero. protection from apoptosis, % (no concentration beside the values);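 active means Every replicate reaches about 75%, or at least half do and their mean reaches it too, limit read from the data; inconclusive means At least half of replicates reach the limit but their mean does not; inactive means Under half of replicates reach the limit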;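 further: 0% = cytokine-treated negative control wells and 100% = positive control rescue; higher means more ATP so stronger rescue from cytokine killing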
SKKanGAS inh = blocks kanamycin growth of S. pyogenes SKKanGAS strain; BacTiter-Glo, 6 h; inhibition, % at 7.5 µM; 1.3% of 300,000 active;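 active means mean replicate score, as percent of positive control median, at least 50; inconclusive means mean below 50 but one replicate at or above 50; inactive means mean and every replicate below 50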;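 further: strain carries kanamycin resistance gene driven by streptokinase promoter and grows in 40 µg/ml kanamycin; loss of luminescence reflects streptokinase promoter inhibition or plain growth inhibition; 0% = median of DMSO wells and 100% = positive control at its reference dose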
CSC inhib = blocks cancer stem cells; cancer stem cell-like cells viability, luminescence; inhibition, % at 7.5 µM; 1.1% of 300,000 active; in the data active means inhibition above about 75%; inconclusive means no clear call, values can overlap the other calls; tested in HMLE shEcad cells
Mdm2 MdmX PPI = inhibitors of human Mdm2/MdmX interaction; 3% of 330,000 active; O15151+Q00987; inhibition, % at 8 µM; SaOS-2 split-luciferase Mdm2/MdmX complementation, luminescence;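 active means inhibition of at least 50% at 8 µM in the primary screen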
Target sequence (O15151 whole entry, looked up): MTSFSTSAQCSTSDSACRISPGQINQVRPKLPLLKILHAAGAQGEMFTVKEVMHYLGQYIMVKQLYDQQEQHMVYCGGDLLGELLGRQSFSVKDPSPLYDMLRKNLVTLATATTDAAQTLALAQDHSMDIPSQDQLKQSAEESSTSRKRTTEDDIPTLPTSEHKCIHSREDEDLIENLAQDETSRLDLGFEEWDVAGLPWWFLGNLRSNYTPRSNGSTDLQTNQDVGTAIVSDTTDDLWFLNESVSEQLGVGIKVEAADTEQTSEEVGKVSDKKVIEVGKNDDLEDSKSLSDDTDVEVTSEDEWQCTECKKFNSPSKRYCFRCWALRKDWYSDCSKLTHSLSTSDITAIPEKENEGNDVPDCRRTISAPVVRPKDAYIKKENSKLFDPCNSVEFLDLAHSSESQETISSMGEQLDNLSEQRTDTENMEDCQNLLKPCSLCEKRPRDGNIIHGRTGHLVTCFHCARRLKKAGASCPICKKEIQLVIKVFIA
Target sequence (Q00987 whole entry, looked up): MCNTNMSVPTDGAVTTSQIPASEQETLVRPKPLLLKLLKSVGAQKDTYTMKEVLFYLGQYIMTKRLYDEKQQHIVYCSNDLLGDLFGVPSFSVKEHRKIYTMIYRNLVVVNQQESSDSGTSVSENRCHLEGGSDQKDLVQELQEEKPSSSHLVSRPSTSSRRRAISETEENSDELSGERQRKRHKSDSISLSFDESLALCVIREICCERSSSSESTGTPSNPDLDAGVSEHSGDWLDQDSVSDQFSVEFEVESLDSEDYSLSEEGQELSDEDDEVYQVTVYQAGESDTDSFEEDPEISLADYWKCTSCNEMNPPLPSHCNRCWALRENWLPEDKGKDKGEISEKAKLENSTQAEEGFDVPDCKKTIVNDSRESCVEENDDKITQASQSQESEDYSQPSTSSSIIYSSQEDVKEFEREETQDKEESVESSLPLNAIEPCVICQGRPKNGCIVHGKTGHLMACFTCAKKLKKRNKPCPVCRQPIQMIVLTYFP
UPR XBP1 act = adaptive UPR (XBP1) activation; CHO-XBP1 luciferase reporter, IRE1-XBP1 UPR activation, luminescence; percent of tunicamycin response, DMSO as zero; activation, % at 20 µM; 0.33% of 330,000 active; AID 463104;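 active means versus positive control, 20 µM dose yields 30% or more activation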;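 further: 100% = tunicamycin at 10 µg/mL and 0% = DMSO only wells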
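Material – CHO cell line with stable XBP1 luciferase reporter · Buffer or medium – F12 plus 10% FBS · Compound – single point, 20 µM final compound, 1% DMSO · Schedule – 16-18 h cell attachment at 37 °C, then 6 h compound exposure · Signal – Steady-Glo luminescence read · Benchmarks – high control tunicamycin 10 µg/mL final, low control DMSO vehicle only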
UPR CHOP act = activators of apoptotic arm of unfolded protein response (CHOP); CHO-CHOP luciferase reporter, UPR activation, luminescence; percent of tunicamycin response over DMSO baseline; activation, % at 10 µM; 0.34% of 330,000 active; AID 449763;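 active means at 10 µM dose, activation of 40% or more, normalized to positive control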;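 further: 100% = tunicamycin at 10 µg/mL and 0% = DMSO alone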
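Assay system: CHO-CHOP cells, stable luciferase reporter of PERK-eIF2a-CHOP signalling / Buffer or medium: F12 plus 10% serum / Compound dosing: one dose, 10 µM in 0.5% DMSO / Times: 6 h compound treatment, 37 °C / Technique: luciferase luminescence / Read-out: % reporter activation, DMSO baseline versus tunicamycin full activation / Benchmarks: tunicamycin and DMSO controls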
CHOP UPR conf = apoptotic UPR (CHOP) activation, confirmed; shares compounds with UPR CHOP act; AID 463112; CHO-CHOP cells, CHOP-luciferase reporter luminescence; percent of tunicamycin response, DMSO as zero; activation, % at 10 µM; 64% of 1,000 active; in the data active means activation above about 33%;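 further: 0% = DMSO wells and 100% = tunicamycin 10 µg/mL wells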
UPR XBP1 confirm = confirmation of adaptive unfolded protein response (XBP1) activators. CHO-XBP1 IRE1-XBP1 luciferase reporter, luminescence. 63% of 1,000 active. AID 485299. activation, % at 20 µM. shares compounds with UPR XBP1 act;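 active means reporter signal at least 30% of the positive control's activation in two or more of four replicate wells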;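 further: plate controls were DMSO negative control for no effect and tunicamycin 10 µg/mL positive control for full effect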
Mdm2-MdmX conf = confirmation of human Mdm2/MdmX interaction inhibitors. shares compounds with Mdm2 MdmX PPI. Mdm2-MdmX binding, luminescent assay. inhibition, % at 8 µM. 55% of 10,000 active. AID 489028; in the data active means inhibition above about 40%
FLuc counter = counter-screen for Mdm2/MdmX inhibitors: full-length luciferase | shares compounds with Mdm2 MdmX PPI | SaOS-2 full-length luciferase counterscreen, luminescence | inhibition, % at 8 µM | 77% of 6,200 active | AID 504607;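 active means mean inhibition at 8 µM reaching about 37%, which flags the compound as non-specific, limit read from the data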;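 further: p53-null SaOS-2 cells with luciferase driven by a doxycycline-inducible promoter; compound on cells about two nights before reading with doxycycline added after day one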
* = called active by the depositor; ? = inconclusive; nt = no result given. Shown are actives, neighbours in structure and some others; about 4.8% of the full set was active somewhere.

SMILES	Beta cell apopt	SKKanGAS inh	CSC inhib	Mdm2 MdmX PPI	UPR XBP1 act	UPR CHOP act	CHOP UPR conf	Mdm2-MdmX conf	FLuc counter	others
CNC(=O)COC(=O)c1c2c(nc3ccccc13)CCC2	1	4	-7	-10	1	-1	nt	nt	nt
O=C(NC(=S)Nc1ccc(NC(=O)c2cccs2)cc1)c1cc2ccccc2o1	6	-7	23	52*	121*	57*	46*	30	nt	UPR XBP1 confirm=106*
CCOC(=O)c1cnc(-n2nc(C)cc2C)nc1Nc1ccc(N(C)C)cc1	109*	97*	20	71*	36*	73*	35*	48*	61*
CCOc1ccccc1Nc1nnc(SCC(=O)NC(=O)c2cccn2C)s1	-11	2	-12	3	-1	0	nt	nt	nt
C=C(C)C1CC=C(C)/C(=N/NC(=O)c2ccoc2C)C1 (stereo not drawn)	5	1	-11	-29	1	1	nt	nt	nt
COc1cc2c3nnc(-c4ccccc4)c-3cn(Cc3ccc(F)cc3)c2cc1OC	-27	9	7	46	4	-1	nt	nt	nt
CC1=NOC(=O)/C1=C\c1ccc(-c2cc(Cl)ccc2Cl)o1	101*	8	87*	100*	-8	69*	-9	16	nt
Cc1ccc(C(=O)c2ccccc2C(=O)OCC(=O)N2C(C)CCCC2C)cc1 (stereo not drawn)	-3	nt	-4	-19	5	-1	nt	nt	nt
CCN(CC)c1ccc2c(Cl)c(Br)c(=O)oc2c1	-1	-6	?	100*	1	194*	18	44*	3
CCc1ccc(NC(=O)C(CC)Sc2nc3cc4c(cc3c(=O)n2Cc2ccco2)OCO4)cc1 (stereo not drawn)	67	3	?	81*	106*	96*	88*	9	nt	UPR XBP1 confirm=127*
Cc1ccccc1NC(=O)c1ccc(N/N=C/c2ccccc2O)c([N+](=O)[O-])c1	11	3	7	74*	45*	48*	71*	22	62*	UPR XBP1 confirm=71*
Cc1[nH]c2c(C)cccc2c1CCNC(=O)c1ccc2c(c1[N+](=O)[O-])C(=O)c1ccccc1C2=O	-7	45	50	75*	2	48*	40*	31	nt
Oc1c(C(c2ccccc2Cl)N2CCCC2)ccc2cccnc12 (stereo not drawn)	92*	76*	-8	69*	25	106*	132*	63*	31
CCN(CC(=O)Nc1c(F)cccc1F)C(=O)CSc1nc(C)cc(C)n1	-2	1	nt	16	-2	1	nt	nt	nt
COc1ccc(OC)c(Nc2cc(C)c3ccccc3n2)c1	nt	-4	18	-13	-5	-1	nt	nt	nt
COc1ccc2c(c1)CCC/C2=N/OC(=O)c1ccccc1OC	-11	-4	7	21	0	2	nt	nt	nt
C=CCCC(=O)N1CCCC(C(=O)c2cccc(OC)c2)C1 (stereo not drawn)	-9	-16	20	19	-3	0	nt	nt	nt
Cc1cccc(CS(=O)(=O)c2ncc(Cl)c(C(=O)Nc3nnc(C(C)C)s3)n2)c1	-20	0	107*	96*	-7	105*	25	88*	50*
Oc1c(N=Nc2ccccn2)ccc2ccccc12	96*	69*	99*	91*	-2	276*	211*	46*	46*
O=[N+]([O-])c1ccc(Sc2nnnn2-c2ccccc2)nc1	nt	-6	nt	61*	-1	126*	101*	47*	79*
CCOc1ccc(CCNC(=O)COC(=O)c2nccnc2N)cc1OCC	-12	-17	-1	7	-3	0	nt	nt	nt
